ChEMBL document CHEMBL3871264, “Design of a novel thiophene inhibitor of 15-lipoxygenase-1 with both anti-inflammatory and neuroprotective properties” (Eur J Med Chem, 2016)
pKi: −log10 of the molar value. Activity calls are given as the source filed them. The rule behind the calls is not given here.

What was measured:
[1] = biological target: T1, Polyunsaturated fatty acid lipoxygenase ALOX15 (Homo sapiens, UniProt P16050); assay: Competitive inhibition of human 15-LOX-1 assessed as reduction in conversion of linoleic acid to 13(S)-HpODE incubated for 10 mins followed by linoleic acid addition by Lineweaver-Burk plot analysis
T1 sequence (P16050 whole entry): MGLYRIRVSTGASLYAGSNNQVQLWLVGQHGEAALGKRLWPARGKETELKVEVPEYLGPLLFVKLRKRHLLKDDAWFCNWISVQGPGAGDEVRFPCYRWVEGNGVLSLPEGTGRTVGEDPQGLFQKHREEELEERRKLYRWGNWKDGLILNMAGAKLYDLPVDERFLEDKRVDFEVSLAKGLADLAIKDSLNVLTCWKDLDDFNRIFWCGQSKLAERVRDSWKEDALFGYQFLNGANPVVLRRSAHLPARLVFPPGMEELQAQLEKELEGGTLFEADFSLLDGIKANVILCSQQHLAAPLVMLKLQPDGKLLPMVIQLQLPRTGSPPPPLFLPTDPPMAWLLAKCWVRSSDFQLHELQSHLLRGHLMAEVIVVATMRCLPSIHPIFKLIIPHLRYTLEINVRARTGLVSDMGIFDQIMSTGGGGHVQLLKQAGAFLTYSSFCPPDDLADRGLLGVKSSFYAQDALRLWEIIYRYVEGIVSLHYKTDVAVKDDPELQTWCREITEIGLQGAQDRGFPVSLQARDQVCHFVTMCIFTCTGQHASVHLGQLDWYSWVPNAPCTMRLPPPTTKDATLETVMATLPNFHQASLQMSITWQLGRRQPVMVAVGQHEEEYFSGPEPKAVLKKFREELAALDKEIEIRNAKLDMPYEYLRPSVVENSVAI

[2] = biological target: T2, Polyunsaturated fatty acid lipoxygenase ALOX15 (Homo sapiens) (UniProt P16050); assay: Competitive inhibition of human 15-LOX-1 assessed as apparent Vmax at 5 uM by Lineweaver-Burk plot analysis (reference value: 1.6 +/- 0.2 10^-4abs/s)
T2 sequence (whole entry): T1 sequence (P16050 whole entry)
Method in brief: (§1)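 Purified enzyme activity was read as UV absorbance at 234 nm of the product formed from linoleic acid substrate, in 96-well format. Substrate-dependence runs were done with and without inhibitor. Apparent Km and Vmax were derived from Lineweaver-Burk plots.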

[3] = biological target: T2, Polyunsaturated fatty acid lipoxygenase ALOX15 (Homo sapiens); assay: Competitive inhibition of human 15-LOX-1 assessed as apparent Vmax at 15 uM by Lineweaver-Burk plot analysis (reference value: 1.6 +/- 0.2 10^-4abs/s); method in brief: as §1
Mus musculus = species: Mus musculus; assay: Toxicity in C57bl/6 mouse precision-cut lung slices assessed as decrease in tissue viability up to 50 uM after 20 hrs in presence of linoleic acid by lactate dehydrogenase release assay; assay type: organism-based; details: in vivo
Method in brief: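 Mouse lung slices were cultured with inhibitor and 10 μM linoleic acid for 20 h at 37 °C. LDH released into the medium was measured by automated analyzer.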

[4] = biological target: T3, Polyunsaturated fatty acid lipoxygenase ALOX15 (Mus musculus) (UniProt P39654); assay: Inhibition of 15-LOX-1 in C57bl/6 mouse precision-cut lung slices assessed as reduction in LPS-stimulated IL-6 mRNA expression level at 50 uM incubated for 20 hrs followed by LPS stimulation for 4 hrs in presence of linoleic acid by RT-qPCR analysis
T3 sequence (whole entry): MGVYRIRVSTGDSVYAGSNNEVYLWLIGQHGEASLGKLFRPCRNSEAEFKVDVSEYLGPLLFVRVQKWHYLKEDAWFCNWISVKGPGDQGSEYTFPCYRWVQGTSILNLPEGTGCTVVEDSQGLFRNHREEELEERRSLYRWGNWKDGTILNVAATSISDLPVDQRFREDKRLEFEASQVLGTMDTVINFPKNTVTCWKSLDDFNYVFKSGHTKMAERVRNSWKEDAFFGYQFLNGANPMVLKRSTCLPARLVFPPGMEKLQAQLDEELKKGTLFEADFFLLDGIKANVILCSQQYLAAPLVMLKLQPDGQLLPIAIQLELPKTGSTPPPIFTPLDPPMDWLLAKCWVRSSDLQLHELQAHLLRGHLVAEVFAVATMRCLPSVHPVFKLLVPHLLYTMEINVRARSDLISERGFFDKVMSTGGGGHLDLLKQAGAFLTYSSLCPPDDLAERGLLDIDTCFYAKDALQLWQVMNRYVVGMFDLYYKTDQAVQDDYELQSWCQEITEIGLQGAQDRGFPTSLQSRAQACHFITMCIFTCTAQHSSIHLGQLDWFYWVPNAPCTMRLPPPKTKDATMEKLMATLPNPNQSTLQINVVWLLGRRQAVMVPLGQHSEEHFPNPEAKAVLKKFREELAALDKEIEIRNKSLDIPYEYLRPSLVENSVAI
Method in brief: (§2)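 Lung slices, 250 μm, were cut from agarose-filled lungs of male C57bl/6 mice aged 8-10 weeks and cultured at 37 °C in 5% CO2 in supplemented DMEM, 3 slices per well. Inhibitor was given for 20 h with 10 μM linoleic acid. For the last 4 h, 10 ng/ml LPS plus 10 ng/ml IFNγ were added. Read-out was RT-qPCR (10 ng cDNA, GAPDH assay included), in duplicate or triplicate wells, as fold change versus LPS/linoleic acid control, with 4-6 independent experiments.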

[5] = biological target: T3, Polyunsaturated fatty acid lipoxygenase ALOX15 (Mus musculus); assay: Inhibition of 15-LOX-1 in C57bl/6 mouse precision-cut lung slices assessed as reduction in LPS-stimulated IL-8 mRNA expression level at 50 uM incubated for 20 hrs followed by LPS stimulation for 4 hrs in presence of linoleic acid by RT-qPCR analysis; method in brief: as §2
[6] = biological target: T3, Polyunsaturated fatty acid lipoxygenase ALOX15 (Mus musculus); assay: Inhibition of 15-LOX-1 in C57bl/6 mouse precision-cut lung slices assessed as reduction in LPS-stimulated TNFalpha mRNA expression level at 50 uM incubated for 20 hrs followed by LPS stimulation for 4 hrs in presence of linoleic acid by RT-qPCR analysis; method in brief: as §2
[7] = biological target: T3, Polyunsaturated fatty acid lipoxygenase ALOX15 (Mus musculus); assay: Inhibition of 15-LOX-1 in mouse HT22 cells assessed as protection against glutamate-induced cell impedance at 5 to 10 uM cotreated with glutamate measured for 16 to 20 hrs by real time cell viability assay; assay type: cell-based; details: HT-22
Method in brief: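 HT-22 cells were seeded at 8x10^3 per well, incubated overnight, then given 4 mM glutamate. Inhibitor was either co-applied (1-20 µM; PD146176 at 1 µM) or added at 10 µM 2, 4, 6 or 8 h after glutamate. Impedance was recorded in real time for 16-20 h, with cell index normalized just before glutamate addition.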

[8] = biological target: T3, Polyunsaturated fatty acid lipoxygenase ALOX15 (Mus musculus); assay: Inhibition of 15-LOX-1 in mouse HT22 cells assessed as protection against glutamate-induced cell death by measuring increase in cell viability at 10 uM incubated up to 8 hrs following glutamate challenge by MTT assay; assay type: cell-based; details: HT-22
Method in brief: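 HT-22 cells were seeded at 8x10^3 per well and incubated overnight. They were challenged with 4 mM glutamate in DMEM/10% FCS. Inhibitor was given either with glutamate (1-20 µM; PD146176 at 1 µM) or added at 5 or 10 µM 2, 4, 6 or 8 h after glutamate. After 14-16 h, MTT was added at 0.5 mg/mL for 1 h at 37 °C. Formazan was dissolved in DMSO and read at 570 nm minus 630 nm background, expressed relative to control. Three experiments were run with 6-8 replicates each.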

CCCCNC(=O)c1cc(-c2ccccc2)sc1N
pKi [1]: 5.48
Vmax(app) [2]: 1.5 ×10⁻⁴ abs/s
Vmax(app) [3]: 1.6 ×10⁻⁴ abs/s
Activity (Mus musculus): Non-Toxic
inhibition [4]: 50%
inhibition [5]: 50%
inhibition [6]: 50%
inhibition [7]: Active
inhibition [8]: Active
